Source: ChEMBL document CHEMBL2346505, “Pyranoflavones: a group of small-molecule probes for exploring the active site cavities of cytochrome P450 enzymes 1A1, 1A2, and 1B1” (J Med Chem, 2013)

Columns and labels:
Type in all cases: ADME
CYP1A2 / CYP1A1 = experiment: Selectivity ratio of IC50 for CYP1A2 (unknown origin) to IC50 for CYP1A1 (unknown origin); conditions: human; read-out: Ratio IC50
Cytochrome P450 1A1 [1] = biological target: T1, Cytochrome P450 1A1 (Homo sapiens, UniProt P04798); experiment: Inhibition of CYP1A1 (unknown origin)-mediated deethylation of resorufin ethyl ether after 5 mins by spectrofluorimetric analysis
T1 sequence (P04798 whole entry): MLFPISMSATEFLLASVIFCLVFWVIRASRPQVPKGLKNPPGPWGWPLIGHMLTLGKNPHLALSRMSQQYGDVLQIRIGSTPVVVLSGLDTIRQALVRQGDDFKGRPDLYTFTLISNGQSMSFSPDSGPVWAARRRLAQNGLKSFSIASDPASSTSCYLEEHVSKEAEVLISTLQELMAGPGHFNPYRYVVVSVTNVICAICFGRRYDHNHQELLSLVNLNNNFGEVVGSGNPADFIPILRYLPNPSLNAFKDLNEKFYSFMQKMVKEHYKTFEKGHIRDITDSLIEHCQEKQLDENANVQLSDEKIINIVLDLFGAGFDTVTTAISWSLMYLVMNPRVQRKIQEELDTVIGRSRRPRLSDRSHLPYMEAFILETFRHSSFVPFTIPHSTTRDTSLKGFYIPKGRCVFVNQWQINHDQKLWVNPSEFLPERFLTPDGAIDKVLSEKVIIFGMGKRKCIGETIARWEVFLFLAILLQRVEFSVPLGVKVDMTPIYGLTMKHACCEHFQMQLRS
Outline: (§1)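 Microsomal P450 (final 5 nM) in 0.1 M potassium phosphate pH 7.6 with MgCl2; resorufin ether or coumarin substrate final 5 μM from DMSO stock; inhibitor added in DMSO, DMSO alone for controls. Reaction started with NADPH regenerating system (NADP+, glucose 6-phosphate, G6P dehydrogenase) at 37 °C; product formation followed fluorimetrically as progress curves.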

Cytochrome P450 1A2 [2] = biological target: T2, Cytochrome P450 1A2 (Homo sapiens, UniProt P05177); experiment: Inhibition of CYP1A2 (unknown origin)-mediated demethylation of resorufin methyl ether after 5 mins by spectrofluorimetric analysis; outline: as §1
T2 sequence (P05177 whole entry): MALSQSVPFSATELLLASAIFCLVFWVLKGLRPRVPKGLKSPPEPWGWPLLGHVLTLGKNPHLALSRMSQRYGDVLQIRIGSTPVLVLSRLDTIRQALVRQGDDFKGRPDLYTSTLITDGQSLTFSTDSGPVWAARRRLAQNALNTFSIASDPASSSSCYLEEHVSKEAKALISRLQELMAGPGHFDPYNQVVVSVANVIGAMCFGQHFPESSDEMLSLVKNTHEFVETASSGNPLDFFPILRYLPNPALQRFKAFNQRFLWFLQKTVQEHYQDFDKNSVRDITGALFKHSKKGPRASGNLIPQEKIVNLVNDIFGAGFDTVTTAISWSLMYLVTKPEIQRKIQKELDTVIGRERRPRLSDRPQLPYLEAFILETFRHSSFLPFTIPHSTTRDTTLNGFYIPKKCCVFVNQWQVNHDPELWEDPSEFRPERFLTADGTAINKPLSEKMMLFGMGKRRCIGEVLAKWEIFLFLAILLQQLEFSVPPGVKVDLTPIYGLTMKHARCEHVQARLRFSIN

Cytochrome P450 2B1 = biological target: T3, Cytochrome P450 2B1 (Rattus norvegicus, UniProt P00176); experiment: Inhibition of CYP2B1 (unknown origin)-mediated depentylation of resorufin pentyl ether after 5 mins by spectrofluorimetric analysis; outline: as §1
T3 sequence (P00176 whole entry): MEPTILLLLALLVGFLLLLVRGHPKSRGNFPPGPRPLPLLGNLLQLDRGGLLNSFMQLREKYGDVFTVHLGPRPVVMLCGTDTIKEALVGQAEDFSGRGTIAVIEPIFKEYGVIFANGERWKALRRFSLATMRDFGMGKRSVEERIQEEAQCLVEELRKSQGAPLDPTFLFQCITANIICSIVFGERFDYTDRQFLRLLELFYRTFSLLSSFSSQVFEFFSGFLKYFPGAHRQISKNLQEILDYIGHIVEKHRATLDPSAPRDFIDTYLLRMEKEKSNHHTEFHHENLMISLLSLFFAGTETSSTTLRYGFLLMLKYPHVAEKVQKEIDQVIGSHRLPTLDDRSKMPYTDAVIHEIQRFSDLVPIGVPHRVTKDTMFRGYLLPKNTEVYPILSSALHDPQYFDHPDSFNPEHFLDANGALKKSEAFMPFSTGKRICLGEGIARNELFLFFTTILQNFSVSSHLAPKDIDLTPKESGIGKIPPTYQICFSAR

Cytochrome P450 1B1 = biological target: T4, Cytochrome P450 1B1 (Homo sapiens, UniProt Q16678); experiment: Inhibition of CYP1B1 (unknown origin)-mediated deethylation of resorufin ethyl ether after 5 mins by spectrofluorimetric analysis; outline: as §1
T4 sequence (Q16678 whole entry): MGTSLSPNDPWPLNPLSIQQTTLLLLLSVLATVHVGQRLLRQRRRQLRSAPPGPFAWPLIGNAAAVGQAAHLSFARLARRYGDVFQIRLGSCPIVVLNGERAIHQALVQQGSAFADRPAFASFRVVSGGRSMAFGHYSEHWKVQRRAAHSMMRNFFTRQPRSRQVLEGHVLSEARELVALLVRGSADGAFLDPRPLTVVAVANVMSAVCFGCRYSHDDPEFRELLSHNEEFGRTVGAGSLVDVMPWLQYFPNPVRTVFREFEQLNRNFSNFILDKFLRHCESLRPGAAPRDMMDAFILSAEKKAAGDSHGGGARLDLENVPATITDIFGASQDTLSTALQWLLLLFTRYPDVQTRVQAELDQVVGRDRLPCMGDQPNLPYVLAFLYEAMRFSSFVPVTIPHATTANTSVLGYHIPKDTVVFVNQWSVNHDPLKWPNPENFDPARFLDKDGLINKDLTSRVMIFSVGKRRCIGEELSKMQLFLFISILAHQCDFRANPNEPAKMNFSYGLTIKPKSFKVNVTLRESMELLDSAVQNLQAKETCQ

Cytochrome P450 2A6 = biological target: T5, Cytochrome P450 2A6 (Homo sapiens, UniProt P11509); experiment: Inhibition of CYP2A6 (unknown origin)-mediated coumarin 7-hydroxylation after 5 mins by spectrofluorimetric analysis; outline: as §1
T5 sequence (P11509 whole entry): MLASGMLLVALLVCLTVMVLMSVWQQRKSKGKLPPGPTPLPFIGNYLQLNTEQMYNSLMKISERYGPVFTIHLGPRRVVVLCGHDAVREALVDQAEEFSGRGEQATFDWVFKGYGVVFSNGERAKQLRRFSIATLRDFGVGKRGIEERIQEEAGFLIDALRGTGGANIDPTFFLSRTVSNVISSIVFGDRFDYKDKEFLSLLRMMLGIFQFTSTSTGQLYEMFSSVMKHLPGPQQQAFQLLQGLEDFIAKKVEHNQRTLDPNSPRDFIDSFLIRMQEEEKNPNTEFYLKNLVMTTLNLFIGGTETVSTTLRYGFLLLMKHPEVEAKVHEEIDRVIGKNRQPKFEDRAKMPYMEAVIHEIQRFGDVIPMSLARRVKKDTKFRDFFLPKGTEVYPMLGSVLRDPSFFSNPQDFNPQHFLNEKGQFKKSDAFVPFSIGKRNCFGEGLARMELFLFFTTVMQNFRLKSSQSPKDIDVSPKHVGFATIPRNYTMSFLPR

CYP1A1 = biological target: T6, CYP1A1 (Homo sapiens, UniProt P04798); experiment: (§2) Irreversible inhibition of CYP1A1 (unknown origin)-mediated deethylation of resorufin ethyl ether after 5 mins by spectrofluorimetric analysis; conditions: human, probe resorufin ethyl ether
T6 sequence (P04798 whole entry): T1 sequence (P04798 whole entry)

Cytochrome P450 1A1 [3] = biological target: T1, Cytochrome P450 1A1; experiment: as §2
Cytochrome P450 1A2 [4] = biological target: T2, Cytochrome P450 1A2; experiment: (§3) Irreversible inhibition of CYP1A2 (unknown origin)-mediated demethylation of resorufin methyl ether after 5 mins by spectrofluorimetric analysis
CYP1A2 = biological target: T7, CYP1A2 (Homo sapiens, UniProt P05177); experiment: as §3; conditions: human, probe resorufin methyl ether
T7 sequence (P05177 whole entry): T2 sequence (P05177 whole entry)

Cytochrome P450 1A2 [5] = biological target: T2, Cytochrome P450 1A2; experiment: Inhibition of CYP1A2 (unknown origin)-mediated demethylation of resorufin methyl ether at 0.1 uM after 5 mins by spectrofluorimetric analysis
Outline: (§4)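 Fluorimetric dealkylation of resorufin ether (ethyl for 1A1/1B1, methyl for 1A2) by microsomal P450 (final 5 nM), substrate final 5 μM, in 0.1 M potassium phosphate pH 7.6 with MgCl2 at 37 °C. Reaction started with NADPH regenerating system. Test compound at 0.1 μM in DMSO; activity compared with DMSO-only control.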

CYP1B1 over CYP1A1 = experiment: Selectivity ratio for CYP1B1 (unknown origin) over CYP1A1 (unknown origin); conditions: human
Outline: (§5)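 Ratio of IC50 values from fluorimetric dealkylation assays: resorufin ethyl ether deethylation (1A1, 1B1), resorufin methyl ether demethylation (1A2). Microsomal P450 5 nM final, substrate 5 μM final, 0.1 M potassium phosphate pH 7.6 with MgCl2, NADPH-regenerating system, 37 °C. Inhibitor 0.1–100 μM in DMSO. IC50s from progress curves, three independent experiments.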

CYP1B1 = biological target: T8, CYP1B1 (Homo sapiens, UniProt Q16678); experiment: Inhibition of CYP1B1 (unknown origin) dealkylation activity at 0.1 uM after 5 mins by spectrofluorimetric analysis relative to control; outline: as §4
T8 sequence (Q16678 whole entry): T4 sequence (Q16678 whole entry)

CYP1B1 over CYP1A2 = experiment: Selectivity ratio for CYP1B1 (unknown origin) over CYP1A2 (unknown origin); conditions: human; outline: as §5
Cytochrome P450 1A1 [6] = biological target: T1, Cytochrome P450 1A1; experiment: Inhibition of CYP1A1 (unknown origin)-mediated deethylation of resorufin ethyl ether at 0.1 uM after 5 mins by spectrofluorimetric analysis; outline: as §4

| IC50 (Cytochrome P450 1A1 [1]) [nM] | IC50 (Cytochrome P450 1A2 [2]) [nM] | IC50 (Cytochrome P450 2B1) [µM] | inhibition (INH) (Cytochrome P450 1B1) | IC50 (Cytochrome P450 2A6) [µM] | SMILES | further results |
| --- | --- | --- | --- | --- | --- | --- |
| 320 | 1130 | > 25 | Active | > 25 | O=c1cc(-c2ccccc2)oc2ccc3c(c12)OCC=C3 | selectivity ratio (CYP1A2 / CYP1A1): 3.5 |
| 150 | 760 | > 25 | Active | > 25 | O=c1cc(-c2ccccc2)oc2ccc3c(c12)C=CCO3 | selectivity ratio (CYP1A2 / CYP1A1): 5 |
| 270 | – | > 25 | Active | > 25 | O=c1cc(-c2ccccc2)oc2c3c(ccc12)OCC=C3 | – |
| – | – | 6.62 | Active | > 25 | O=c1cc(-c2ccc3c(c2)C=CCO3)oc2ccccc12 | – |
| 350 | 89 | > 25 | Active | > 25 | C#CCOc1cc(O)c2c(=O)cc(-c3ccccc3)oc2c1 | – |
| 110 | – | > 25 | Active | > 25 | O=c1cc(-c2ccccc2)oc2c3c(cc(O)c12)OCC=C3 | – |
| – | – | > 25 | Active | > 25 | O=c1cc(-c2ccccc2)oc2cc3c(c(O)c12)C=CCO3 | – |
| – | – | 4.08 | Active | > 25 | C#CCOc1cccc(-c2cc(=O)c3c(O)cccc3o2)c1 | kinact at 5 min (CYP1A1): 0.00317 s⁻¹; Ki (Cytochrome P450 1A1 [3]): 130 nM; Ki (Cytochrome P450 1A2 [4]): 71 nM; kinact at 5 min (CYP1A2): 0.000367 s⁻¹ |
| – | – | > 25 | Active | > 25 | O=c1cc(-c2cccc3c2C=CCO3)oc2cccc(O)c12 | – |
| – | – | > 25 | Active | > 25 | O=c1cc(-c2ccc3c(c2)OCC=C3)oc2cccc(O)c12 | – |
| – | > 20000 | > 25 | Active | > 25 | C#CCOc1ccc(-c2cc(=O)c3c(O)cccc3o2)cc1 | inhibition (INH) (Cytochrome P450 1A2 [5]): Not Active; selectivity ratio (CYP1B1 over CYP1A1): 100; inhibition at 5 min, 0.1 µM (CYP1B1): 50%; selectivity ratio (CYP1B1 over CYP1A2): > 250; inhibition (INH) (Cytochrome P450 1A1 [6]): Not Active |
| – | – | > 25 | Active | > 25 | O=c1cc(-c2ccc3c(c2)C=CCO3)oc2cccc(O)c12 | – |
| 41 | 600 | – | – | – | C#CCOc1ccc(-c2cc(=O)c3c(ccc4ccccc43)o2)cc1 | selectivity ratio (CYP1A2 / CYP1A1): 5 |
| – | – | 7.12 | Active | > 25 | O=c1cc(-c2cccc3c2C=CCO3)oc2ccccc12 [2'H,4H-[2,5'-BICHROMEN]-4-ONE] | – |
| – | – | 6.29 | Active | > 25 | O=c1cc(-c2cccc3c2OCC=C3)oc2ccccc12 [2'H,4H-[2,8'-BICHROMEN]-4-ONE] | – |
| 43 | – | 13 | Active | > 25 | O=c1cc(-c2ccccc2)oc2c1ccc1ccccc12 [ALPHA-NAPHTHOFLAVONE] | – |
| 54 | 470 | > 25 | Active | > 25 | O=c1cc(-c2ccccc2)oc2ccc3ccccc3c12 [BETA-NAPHTHOFLAVONE] | selectivity ratio (CYP1A2 / CYP1A1): 5 |
| – | – | > 25 | Active | > 25 | O=c1cc(-c2ccccc2)oc2cc(O)cc(O)c12 [CHRYSIN] | – |
